# Measurements taken from ChEMBL document CHEMBL1137681, “Design, synthesis and characterization of N9/N7-substituted 6-aminopurines as VEGF-R and EGF-R inhibitors” (Eur J Med Chem, 2009).
# Calls of active or inactive are those of the source. The rule behind the calls is not given here.
# Experiments:
# [1] = biological target: RAC-alpha serine/threonine-protein kinase (Homo sapiens) (UniProt P31749); assay: Inhibition of AKT1 up to 100 uM
# Summary of the method: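 Radiometric kinase assay with recombinant AKT1 (50–400 ng) and GSK3(14-27) peptide substrate. Incubated 80 min at 30 °C, stopped with 2% H3PO4, washed with 0.9% NaCl. IC50 from 10 concentrations in singlicate.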
# [2] = biological target: T1, Aurora kinase A (Homo sapiens) (UniProt O14965); assay: Inhibition of Aurora A up to 100 uM
# T1 sequence (whole entry): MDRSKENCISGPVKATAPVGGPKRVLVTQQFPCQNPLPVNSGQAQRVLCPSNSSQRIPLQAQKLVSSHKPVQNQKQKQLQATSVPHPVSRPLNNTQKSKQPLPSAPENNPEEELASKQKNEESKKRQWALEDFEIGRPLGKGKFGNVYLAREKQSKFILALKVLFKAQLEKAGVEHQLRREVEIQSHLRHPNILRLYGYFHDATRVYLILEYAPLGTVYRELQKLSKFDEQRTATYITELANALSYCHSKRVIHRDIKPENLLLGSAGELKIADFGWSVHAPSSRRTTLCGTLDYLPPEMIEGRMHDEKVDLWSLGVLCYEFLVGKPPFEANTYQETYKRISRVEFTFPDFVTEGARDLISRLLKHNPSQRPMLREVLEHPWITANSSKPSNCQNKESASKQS
# Summary of the method: (§1)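 Buffer was HEPES-NaOH pH 7.5 with MgCl2, MnCl2, vanadate, DTT, PEG20000 and 1% DMSO. Run 80 min at 30 °C, quenched with 2% H3PO4, NaCl-washed, then scintillation-counted. IC50 fitted from 10 concentrations tested once each.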
# Aurora kinase B = Aurora kinase B (Homo sapiens, UniProt Q96GD4); assay: Inhibition of Aurora B; summary of the method: as §1
# Chain of Aurora kinase B (Q96GD4 whole entry): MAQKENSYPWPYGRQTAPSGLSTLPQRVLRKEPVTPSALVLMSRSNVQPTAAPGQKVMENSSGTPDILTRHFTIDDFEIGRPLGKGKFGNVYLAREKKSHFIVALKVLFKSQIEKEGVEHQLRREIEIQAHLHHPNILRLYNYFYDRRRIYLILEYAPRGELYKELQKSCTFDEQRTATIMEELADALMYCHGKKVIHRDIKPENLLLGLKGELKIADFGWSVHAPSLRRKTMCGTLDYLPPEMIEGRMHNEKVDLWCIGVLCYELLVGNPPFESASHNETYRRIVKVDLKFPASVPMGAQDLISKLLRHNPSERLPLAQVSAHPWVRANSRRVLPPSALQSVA
# [3] = biological target: Cyclin-dependent kinase 4/cyclin D1 (Homo sapiens) (UniProt P11802+P24385); assay: Inhibition of CDK4/Cyclin D1 up to 100 uM; format: protein-complex assay
# Summary of the method: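 Buffer: HEPES-NaOH pH 7.5, Mg2+/Mn2+, vanadate, DTT, PEG20000, 1% DMSO. Incubated 80 min at 30 °C, stopped with 2% H3PO4, washed with 0.9% NaCl, and counted by scintillation. IC50 from 10 concentrations, singlicate.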
# [4] = biological target: Focal adhesion kinase 1 (Homo sapiens) (UniProt Q05397); assay: Inhibition of FAK up to 100 uM
# Chain of Focal adhesion kinase 1 (Homo sapiens) (Q05397 2-1052 limits assumed): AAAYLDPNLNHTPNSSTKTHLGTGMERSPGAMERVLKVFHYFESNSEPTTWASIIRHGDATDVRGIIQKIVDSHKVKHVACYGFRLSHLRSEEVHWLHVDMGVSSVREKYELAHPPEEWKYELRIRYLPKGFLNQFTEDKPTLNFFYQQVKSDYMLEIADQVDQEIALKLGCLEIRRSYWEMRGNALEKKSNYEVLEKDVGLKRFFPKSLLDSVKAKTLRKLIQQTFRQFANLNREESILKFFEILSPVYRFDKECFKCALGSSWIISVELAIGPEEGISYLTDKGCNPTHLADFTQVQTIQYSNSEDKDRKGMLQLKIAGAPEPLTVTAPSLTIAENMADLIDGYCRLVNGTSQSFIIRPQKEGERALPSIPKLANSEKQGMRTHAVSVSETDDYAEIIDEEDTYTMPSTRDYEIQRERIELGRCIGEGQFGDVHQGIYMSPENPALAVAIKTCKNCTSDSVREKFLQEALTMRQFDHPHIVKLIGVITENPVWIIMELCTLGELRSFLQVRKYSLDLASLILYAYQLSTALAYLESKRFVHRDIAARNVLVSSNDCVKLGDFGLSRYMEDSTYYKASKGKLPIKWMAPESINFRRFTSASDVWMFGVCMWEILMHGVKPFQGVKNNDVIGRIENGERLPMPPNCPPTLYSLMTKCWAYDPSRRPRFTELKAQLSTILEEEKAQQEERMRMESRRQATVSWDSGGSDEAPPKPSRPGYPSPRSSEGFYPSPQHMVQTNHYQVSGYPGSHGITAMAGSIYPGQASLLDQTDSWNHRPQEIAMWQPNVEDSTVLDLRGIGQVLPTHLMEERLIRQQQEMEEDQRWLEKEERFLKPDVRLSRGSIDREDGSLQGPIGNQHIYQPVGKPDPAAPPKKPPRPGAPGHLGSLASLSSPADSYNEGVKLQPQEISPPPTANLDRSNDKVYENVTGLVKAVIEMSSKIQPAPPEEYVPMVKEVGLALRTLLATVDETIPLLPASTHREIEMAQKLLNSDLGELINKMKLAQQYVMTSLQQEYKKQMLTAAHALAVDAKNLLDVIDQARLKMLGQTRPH
# Summary of the method: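 Buffer: HEPES-NaOH pH 7.5, Mg2+/Mn2+, vanadate, DTT, PEG20000, 1% DMSO. Incubated 30 °C for 80 min, stopped with 2% H3PO4, washed, and scintillation-counted. IC50 from 10 concentrations in singlicate.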
# [5] = biological target: Proto-oncogene tyrosine-protein kinase Src (Homo sapiens, UniProt P12931); assay: Inhibition of SRC
# Chain of Proto-oncogene tyrosine-protein kinase Src (P12931 2-536 limits assumed): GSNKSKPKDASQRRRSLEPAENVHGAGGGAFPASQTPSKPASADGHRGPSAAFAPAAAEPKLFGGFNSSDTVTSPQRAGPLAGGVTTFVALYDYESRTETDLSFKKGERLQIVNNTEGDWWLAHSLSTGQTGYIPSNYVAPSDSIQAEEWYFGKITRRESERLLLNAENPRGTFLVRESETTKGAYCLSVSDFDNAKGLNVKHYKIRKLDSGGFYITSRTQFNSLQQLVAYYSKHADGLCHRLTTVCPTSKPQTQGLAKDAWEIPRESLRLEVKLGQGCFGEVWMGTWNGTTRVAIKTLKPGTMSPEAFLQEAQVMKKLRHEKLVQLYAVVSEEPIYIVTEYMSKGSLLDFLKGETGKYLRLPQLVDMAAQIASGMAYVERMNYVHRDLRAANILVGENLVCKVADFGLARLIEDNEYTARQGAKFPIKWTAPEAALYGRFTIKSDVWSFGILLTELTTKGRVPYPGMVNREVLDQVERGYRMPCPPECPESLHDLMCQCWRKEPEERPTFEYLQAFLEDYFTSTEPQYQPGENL
# [6] = biological target: Vascular endothelial growth factor receptor 2 (Homo sapiens, UniProt P35968); assay: Inhibition of VEGFR2
# Chain of Vascular endothelial growth factor receptor 2 (P35968 whole entry): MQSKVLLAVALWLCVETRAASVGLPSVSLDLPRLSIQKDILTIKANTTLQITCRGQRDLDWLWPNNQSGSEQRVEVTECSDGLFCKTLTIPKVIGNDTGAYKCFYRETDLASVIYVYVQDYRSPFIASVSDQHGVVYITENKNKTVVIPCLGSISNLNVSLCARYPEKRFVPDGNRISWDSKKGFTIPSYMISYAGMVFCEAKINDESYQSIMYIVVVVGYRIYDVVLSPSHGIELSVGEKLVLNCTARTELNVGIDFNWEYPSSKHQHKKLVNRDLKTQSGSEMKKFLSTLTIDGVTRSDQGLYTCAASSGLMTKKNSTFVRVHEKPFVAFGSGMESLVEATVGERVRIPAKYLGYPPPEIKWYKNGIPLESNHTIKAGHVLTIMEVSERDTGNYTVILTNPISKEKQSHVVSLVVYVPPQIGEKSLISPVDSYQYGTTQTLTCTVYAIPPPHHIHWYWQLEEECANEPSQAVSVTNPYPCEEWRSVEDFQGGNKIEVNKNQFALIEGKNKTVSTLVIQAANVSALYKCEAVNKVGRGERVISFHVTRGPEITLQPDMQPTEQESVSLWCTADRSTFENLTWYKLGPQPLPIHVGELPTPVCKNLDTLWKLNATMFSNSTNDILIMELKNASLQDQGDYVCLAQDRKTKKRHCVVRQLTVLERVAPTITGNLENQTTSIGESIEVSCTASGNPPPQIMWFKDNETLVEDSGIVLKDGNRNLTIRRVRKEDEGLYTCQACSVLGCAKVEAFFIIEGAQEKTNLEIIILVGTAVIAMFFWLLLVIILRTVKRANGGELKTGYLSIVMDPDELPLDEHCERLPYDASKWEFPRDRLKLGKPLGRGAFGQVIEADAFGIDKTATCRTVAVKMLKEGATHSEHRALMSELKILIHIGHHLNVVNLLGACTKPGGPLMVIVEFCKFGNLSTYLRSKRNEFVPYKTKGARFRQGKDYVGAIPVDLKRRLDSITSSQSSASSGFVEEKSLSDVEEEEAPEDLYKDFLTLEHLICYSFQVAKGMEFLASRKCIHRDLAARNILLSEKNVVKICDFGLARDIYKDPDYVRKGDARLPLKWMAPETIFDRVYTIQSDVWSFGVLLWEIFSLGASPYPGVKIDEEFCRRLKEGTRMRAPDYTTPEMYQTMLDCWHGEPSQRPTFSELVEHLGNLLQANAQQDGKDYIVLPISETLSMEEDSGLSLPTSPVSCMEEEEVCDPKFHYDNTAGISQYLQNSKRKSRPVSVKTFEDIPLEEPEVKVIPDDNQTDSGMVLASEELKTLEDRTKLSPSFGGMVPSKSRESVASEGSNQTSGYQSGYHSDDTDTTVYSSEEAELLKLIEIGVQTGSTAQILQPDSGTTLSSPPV
# [7] = biological target: Hepatocyte growth factor receptor (Homo sapiens) (UniProt P08581); assay: Inhibition of MET up to 100 uM
# [8] = biological target: Platelet-derived growth factor receptor beta (Homo sapiens) (UniProt P09619); assay: Inhibition of PDGFRbeta up to 100 uM
# Chain of Platelet-derived growth factor receptor beta (Homo sapiens) (P09619 whole entry): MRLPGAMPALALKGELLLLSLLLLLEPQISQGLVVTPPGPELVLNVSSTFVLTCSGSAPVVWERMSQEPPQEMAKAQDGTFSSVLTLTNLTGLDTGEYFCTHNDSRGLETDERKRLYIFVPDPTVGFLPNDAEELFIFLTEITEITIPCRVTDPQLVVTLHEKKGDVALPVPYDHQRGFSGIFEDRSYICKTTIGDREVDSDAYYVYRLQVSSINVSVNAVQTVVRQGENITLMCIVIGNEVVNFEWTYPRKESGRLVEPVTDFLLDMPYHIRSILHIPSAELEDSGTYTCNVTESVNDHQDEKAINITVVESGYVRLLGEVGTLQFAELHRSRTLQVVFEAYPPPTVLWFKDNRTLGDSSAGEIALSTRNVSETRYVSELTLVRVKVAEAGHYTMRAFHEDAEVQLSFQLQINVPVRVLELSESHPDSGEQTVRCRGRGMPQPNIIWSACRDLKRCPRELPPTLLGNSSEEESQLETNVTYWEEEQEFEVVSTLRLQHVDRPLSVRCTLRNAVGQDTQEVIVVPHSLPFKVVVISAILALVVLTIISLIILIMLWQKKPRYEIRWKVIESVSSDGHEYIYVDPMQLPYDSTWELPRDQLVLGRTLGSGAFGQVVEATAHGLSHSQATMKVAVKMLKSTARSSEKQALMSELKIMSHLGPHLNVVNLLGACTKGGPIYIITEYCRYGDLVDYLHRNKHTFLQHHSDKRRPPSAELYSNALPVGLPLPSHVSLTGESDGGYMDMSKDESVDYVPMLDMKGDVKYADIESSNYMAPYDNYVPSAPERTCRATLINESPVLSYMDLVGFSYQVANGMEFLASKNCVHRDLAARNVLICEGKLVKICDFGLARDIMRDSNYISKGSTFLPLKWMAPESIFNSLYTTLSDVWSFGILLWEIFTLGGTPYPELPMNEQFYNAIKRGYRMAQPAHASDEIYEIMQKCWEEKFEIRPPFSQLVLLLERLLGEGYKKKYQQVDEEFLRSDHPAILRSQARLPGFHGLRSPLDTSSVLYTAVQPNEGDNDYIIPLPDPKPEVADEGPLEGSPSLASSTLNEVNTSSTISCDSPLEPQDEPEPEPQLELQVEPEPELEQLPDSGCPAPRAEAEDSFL
# [9] = biological target: T2, Serine/threonine-protein kinase PLK4 (Homo sapiens) (UniProt O00444); assay: Inhibition of SAK up to 100 uM
# T2 sequence (whole entry): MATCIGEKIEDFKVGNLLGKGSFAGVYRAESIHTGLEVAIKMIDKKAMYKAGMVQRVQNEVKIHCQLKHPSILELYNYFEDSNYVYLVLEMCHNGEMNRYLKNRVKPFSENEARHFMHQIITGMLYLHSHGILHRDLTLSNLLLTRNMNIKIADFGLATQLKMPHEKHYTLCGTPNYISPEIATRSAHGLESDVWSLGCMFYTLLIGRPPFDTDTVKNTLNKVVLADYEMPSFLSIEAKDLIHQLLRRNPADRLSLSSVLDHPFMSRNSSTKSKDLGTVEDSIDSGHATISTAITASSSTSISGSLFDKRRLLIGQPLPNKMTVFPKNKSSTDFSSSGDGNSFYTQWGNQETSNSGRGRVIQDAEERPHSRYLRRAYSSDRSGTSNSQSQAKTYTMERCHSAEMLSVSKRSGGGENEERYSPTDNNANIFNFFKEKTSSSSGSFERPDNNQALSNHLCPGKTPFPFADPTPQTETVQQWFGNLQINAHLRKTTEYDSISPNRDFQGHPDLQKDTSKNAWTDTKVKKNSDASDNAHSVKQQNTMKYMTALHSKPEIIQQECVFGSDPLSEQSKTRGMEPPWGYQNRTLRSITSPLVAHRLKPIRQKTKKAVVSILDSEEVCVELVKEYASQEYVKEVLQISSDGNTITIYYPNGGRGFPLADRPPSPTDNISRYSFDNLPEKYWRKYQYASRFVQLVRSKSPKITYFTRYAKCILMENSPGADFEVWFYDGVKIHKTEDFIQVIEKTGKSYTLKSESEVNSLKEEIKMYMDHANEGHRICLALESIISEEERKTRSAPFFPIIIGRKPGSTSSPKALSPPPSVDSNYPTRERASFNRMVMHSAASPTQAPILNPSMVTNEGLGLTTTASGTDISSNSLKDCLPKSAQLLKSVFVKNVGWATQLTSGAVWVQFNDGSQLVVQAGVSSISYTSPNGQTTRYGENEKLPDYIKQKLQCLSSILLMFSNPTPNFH
# Chain of RAC-alpha serine/threonine-protein kinase (Homo sapiens) (P31749 whole entry): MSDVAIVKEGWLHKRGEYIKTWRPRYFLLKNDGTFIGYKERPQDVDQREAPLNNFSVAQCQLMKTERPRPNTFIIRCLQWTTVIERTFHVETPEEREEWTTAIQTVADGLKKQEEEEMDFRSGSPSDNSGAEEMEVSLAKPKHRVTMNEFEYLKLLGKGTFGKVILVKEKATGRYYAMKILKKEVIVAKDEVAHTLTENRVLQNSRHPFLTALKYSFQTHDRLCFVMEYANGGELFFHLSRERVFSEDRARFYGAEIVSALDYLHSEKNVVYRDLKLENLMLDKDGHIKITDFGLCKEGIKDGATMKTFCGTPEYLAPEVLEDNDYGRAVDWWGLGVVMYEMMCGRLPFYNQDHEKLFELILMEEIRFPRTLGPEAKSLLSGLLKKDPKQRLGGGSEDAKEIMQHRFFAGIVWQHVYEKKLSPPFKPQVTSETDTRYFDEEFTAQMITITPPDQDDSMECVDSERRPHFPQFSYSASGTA
inhibition [1],inhibition [2],inhibition (Aurora kinase B),inhibition [3],inhibition [4],IC50 [5] [µM],IC50 [6] [µM],inhibition [7],inhibition [8],inhibition [9],inhibition [5],inhibition [6],IC50 (Aurora kinase B) [µM],SMILES
inactive,inactive,inactive,inactive,inactive,75,58,inactive,inactive,inactive,–,–,–,Nc1ncnc2c1ncn2CC(=O)c1cccnc1
inactive,inactive,inactive,inactive,inactive,–,30,inactive,inactive,inactive,–,–,–,Nc1ncnc2ncn(CC(=O)c3c[nH]c4ccccc34)c12
inactive,inactive,inactive,inactive,inactive,–,–,inactive,inactive,inactive,inactive,inactive,–,Nc1ncnc2ncn(CC(=O)c3ccccc3)c12
inactive,inactive,inactive,inactive,inactive,–,–,inactive,inactive,inactive,–,–,–,Nc1ncnc2c1ncn2CC(=O)c1ccccc1
inactive,inactive,inactive,inactive,inactive,–,–,inactive,inactive,inactive,inactive,inactive,–,CN(C)c1ncnc2c1ncn2CC(=O)c1c[nH]c2ccccc12
inactive,inactive,inactive,inactive,inactive,–,–,inactive,inactive,inactive,inactive,inactive,–,COc1ncnc2ncn(CC(=O)c3ccccc3)c12
inactive,inactive,inactive,inactive,inactive,–,–,inactive,inactive,inactive,inactive,inactive,–,Nc1ncnc2c1ncn2CC(=O)c1ccccn1
inactive,inactive,–,inactive,inactive,–,81,inactive,inactive,inactive,inactive,–,69,Nc1ncnc2c1ncn2CC(=O)c1c[nH]c2ccccc12
inactive,inactive,inactive,inactive,inactive,–,25,inactive,inactive,inactive,inactive,–,–,COc1ncnc2c1ncn2CC(=O)c1ccccc1
